From article PMC3215888 (Cancer Chemotherapy and Pharmacology, 2011)
Where two headings read alike, the source gives them in different places.

Legend:
[1] = system: CHLA-122 neuroblastoma cell line; assay: DIMSCAN in vitro testing, 96 h; assay type: cell-based; settings: for IC50: Neuroblastoma cell, 96 h
Procedure, shortened: (§1)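 Neuroblastoma and Ewing sarcoma lines, STR-verified and maintained as in the originators' reports. Exposed for 96 h to test compound (DMSO stock diluted in medium) at 1 nM–10 μM. Viable cells quantified by fluorescein diacetate fluorescence with DIMSCAN digital image microscopy. Absolute IC50 = concentration giving 50% growth inhibition vs controls. Relative IC50 = concentration giving 50% of the maximum inhibitory effect.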

[2] = system: NB-1643 Neuroblastoma xenograft; assay type: in vivo, mice
Procedure, shortened: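 Female CB17 scid mice bearing subcutaneous tumors, 10 per group. Dosed by oral gavage twice daily, 5 days weekly for 6 weeks, at 20.8, 10.4, 5.2 or 2.6 mg/kg, in 10% 2-hydroxypropyl-β-cyclodextrin/1% sodium bicarbonate. Event = quadrupled tumor volume; EFS by Kaplan–Meier, exact log-rank test. Per-mouse scores PD/SD/PR (≥50% regression)/CR (<0.10 cm3)/MCR; group median reported. PR, CR and MCR count as objective responses.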

[3] = system: LA–N-6 neuroblastoma cell line; assay: DIMSCAN in vitro testing, 96 h; assay type: cell-based; settings: for IC50: Neuroblastoma cell, 96 h
Procedure, shortened: as §1

[4] = system: ALL-8 ALL T-cell xenograft; assay: ALL xenograft; assay type: in vivo, mice
Procedure, shortened: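 Female NOD/scid mice inoculated intravenously with leukemia cells, 8 per group. Test compound suspended in 10% 2-hydroxypropyl-β-cyclodextrin/1% sodium bicarbonate in water. Given by oral gavage twice daily, 5 days weekly for 3 weeks, at 20.8, 10.4, 5.2 or 2.6 mg/kg. Blood %hCD45 of leukocytes tracked; event = hCD45 reaching 25%. EFS by Kaplan–Meier, exact log-rank vs controls. Median group response from individual scores.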

[5] = system: A-673 Ewing sarcoma cell line; assay: DIMSCAN in vitro testing, 96 h; assay type: cell-based; settings: for IC50: Homo sapiens, A673, 96 h
Procedure, shortened: as §1

[6] = Toxicity; assay type: in vivo, mice; settings: solid tumor study at the MTD
Procedure, shortened: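 Deaths counted in control and treated arms of the xenograft efficacy studies (10 mice per solid tumor group, 8 per ALL group). A group would be excluded from analysis if mortality exceeded 25%.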

[7] = system: CHLA-90 neuroblastoma cell line; assay: DIMSCAN in vitro testing, 96 h; assay type: cell-based; settings: for IC50: Neuroblastoma cell, 96 h
Procedure, shortened: as §1

For COc1cc(Nc2ncc3c(n2)-c2ccc(Cl)cc2C(c2c(F)cccc2OC)=NC3)ccc1C(=O)O [MLN8237], the Ymin ([1]; CHLA-122, minimum T/C) was 0.6%, the IC50 ([1]; read-out: Absolute IC50) was 19 nM and the IC50 ([1]; read-out: Relative IC50) was 17 nM. For the same molecule, the “EFS T/C” value ([2]; 2.6 mg/kg) was 1.2, the EFS activity ([2]; 2.6 mg/kg) was “Low” and the “Estimate of median time to event” value ([2]; 2.6 mg/kg) was 20.3 days. For the same molecule, the Median group response ([2]; 2.6 mg/kg) was “PD1 (if the TGD value ≤1.5, that mouse was considered PD1)”, the Response activity ([2]; 2.6 mg/kg) was “Low” and the “Tumor volume T/C” value ([2]; 2.6 mg/kg) was 1.01. The “Median RTV/hCD45 at end of study” value ([2]; 2.6 mg/kg) was >4, the “EFS T/C” value ([2]; 5.2 mg/kg) was >2.4 and the EFS activity ([2]; 5.2 mg/kg) was “High”. The Response activity ([2]; 5.2 mg/kg) was “High”, the “Tumor volume T/C” value ([2]; 5.2 mg/kg) was 0.38 and the “Median RTV/hCD45 at end of study” value ([2]; 5.2 mg/kg) was 0.4. For the same molecule, the “EFS T/C” value ([2]; 10.4 mg/kg) was >2.4, the EFS activity ([2]; 10.4 mg/kg) was “High” and the Median group response ([2]; 10.4 mg/kg) was “MCR”. The Response activity ([2]; 10.4 mg/kg) was “High”, the “Tumor volume T/C” value ([2]; 10.4 mg/kg) was 0.30 and the “Median RTV/hCD45 at end of study” value ([2]; 10.4 mg/kg) was 0.0. The “EFS T/C” value ([2]; 20.8 mg/kg) was >2.4, the EFS activity ([2]; 20.8 mg/kg) was “High” and the Median group response ([2]; 20.8 mg/kg) was “MCR”. The Response activity ([2]; 20.8 mg/kg) was “High”, the “Tumor volume T/C” value ([2]; 20.8 mg/kg) was 0.14 and the “Median RTV/hCD45 at end of study” value ([2]; 20.8 mg/kg) was 0.0. For the same molecule, the Ymin ([3]; LA–N-6, minimum T/C) was 32.1%, the IC50 ([3]; read-out: Absolute IC50) was 54 nM and the IC50 ([3]; read-out: Relative IC50) was 31 nM. The “EFS T/C” value ([4]; 2.6 mg/kg) was 1.8, the EFS activity ([4]; 2.6 mg/kg) was “Low” and the “Estimate of median time to event” value ([4]; 2.6 mg/kg) was 23.0 days. For the same molecule, the Median group response ([4]; 2.6 mg/kg) was “PD2 (if the TGD value >1.5, the mouse was considered PD2)”, the Response activity ([4]; 2.6 mg/kg) was “Int” and the “Median RTV/hCD45 at end of study” value ([4]; 2.6 mg/kg) was >25%. The “EFS T/C” value ([4]; 5.2 mg/kg) was 2.5, the EFS activity ([4]; 5.2 mg/kg) was “Int” and the “Estimate of median time to event” value ([4]; 5.2 mg/kg) was 31.6 days. The Response activity ([4]; 5.2 mg/kg) was “High”, the “Median RTV/hCD45 at end of study” value ([4]; 5.2 mg/kg) was >25% and the “EFS T/C” value ([4]; 10.4 mg/kg) was >3.3. For the same molecule, the EFS activity ([4]; 10.4 mg/kg) was “Int”, the Response activity ([4]; 10.4 mg/kg) was “High” and the “Median RTV/hCD45 at end of study” value ([4]; 10.4 mg/kg) was 6.2%. For the same molecule, the “EFS T/C” value ([4]; 20.8 mg/kg) was >3.3, the EFS activity ([4]; 20.8 mg/kg) was “High” and the Median group response ([4]; 20.8 mg/kg) was “MCR”. For the same molecule, the Response activity ([4]; 20.8 mg/kg) was “High”, the “Median RTV/hCD45 at end of study” value ([4]; 20.8 mg/kg) was 0.2% and the Ymin ([5]; A-673, minimum T/C) was 13.1%. For the same molecule, the IC50 ([5]; read-out: Absolute IC50) was 32 nM, the IC50 ([5]; read-out: Relative IC50) was 30 nM and the “mice that died in the MLN8237 treatment arms” value [6] was 5 of 90. The “mice that died in the MLN8237 treatment arms, percent” value [6] was 5.6%, the Ymin ([7]; CHLA-90, minimum T/C) was 16.3% and the IC50 ([7]; read-out: Absolute IC50) was 61 nM. For the same molecule, the IC50 ([7]; read-out: Relative IC50) was 48 nM.
